Reference: ChEMBL document CHEMBL3352487, “Synthesis, antibacterial activity, and biological evaluation of formyl hydroxyamino derivatives as novel potent peptide deformylase inhibitors against drug-resistant bacteria” (Eur J Med Chem, 2014)
Converted amounts (≈) assume the structure as drawn.

Experiments:
[1] = system: Staphylococcus aureus; assay: Antimicrobial activity against Staphylococcus aureus MRSA08-12 in peritonitis mouse model assessed as mortality of host at 10 mg/kg, iv as single dose relative to control; assay type: functional
Method in brief: (§1)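 Outbred KM mice (20–25 g) infected i.p. with a 90–100% lethal dose (5 × 10^7 CFU/mL) in 0.5 mL brain heart infusion broth with 5% mucin. Single i.v. dose of 1.25–20 mg/kg in 20% DMSO, 0.1 mL. Ten mice per dose; daily monitoring for 14 days; ED50 from cumulative mortality by Bliss's method.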

[2] = system: Staphylococcus aureus; assay: Antimicrobial activity against Staphylococcus aureus MRSA08-12 in peritonitis mouse model assessed as mortality of host at 2.5 mg/kg, iv as single dose relative to control; assay type: functional
Method in brief: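 KM outbred mice (20–25 g) inoculated intraperitoneally with a 90-to-100%-lethal dose (5 × 10^7 CFU/mL) of MRSA08-12 in 0.5 mL brain heart infusion broth with 5% mucin. Single i.v. dose in 20% DMSO, 0.1 mL; doses 1.25–20 mg/kg, 10 mice per dose. Cumulative mortality tracked daily for 14 days; ED50 by Bliss's method.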

[3] = Fraction unbound in CD1 mouse plasma at 2 uM by equilibrium dialysis; assay type: ADME, cell-free
Method in brief: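 Pooled CD-1 mouse plasma spiked to 2 µM final, equilibrium dialysis in triplicate against 100 mM PBS pH 7.4, 4 h at 37 °C with rotation; matrix-matched samples acetonitrile-precipitated, LC-MS/MS with internal standards. Unbound = free/total ×100; recovery = (free+total)/pre-dialysis ×100.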

[4] = Protein binding in CD1 mouse plasma at 2 uM by equilibrium dialysis; assay type: ADME, cell-free; settings: read-out: PPB (converted)
[5] = system: Mus musculus; assay: Acute toxicity in KM mouse assessed as lung abnormality at 250 mg/kg, iv measured for 14 days by necropsy; assay type: organism-based; parameters: dose 250 mg/kg, route intravenous; settings: in vivo, 336 h
Method in brief: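 Outbred KM mice (SPF, 20–25 g; nine male, ten female) given a single tail-vein injection of 100 or 250 mg/kg in PBS pH 6.5 with 20% DMSO over about 60 s. Behaviour, weight, coat colour, anal temperature, food and water intake, and urine and stool weight followed for 14 days. On day 14, gross necropsy of skin, lungs, heart, liver, kidneys and spleen.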

[6] = Acute toxicity in iv dosed KM mouse measured for 14 days; assay type: organism-based; settings: in vivo
Method in brief: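 Outbred KM mice (SPF, 20–25 g; nine male, ten female) given a single tail-vein i.v. dose of 100 or 250 mg/kg, formulated in PBS pH 6.5 containing 20% DMSO. Behaviour, weight, coat, anal temperature, food and water intake, and excreta monitored daily for 14 days, then necropsy.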

[7] = system: Staphylococcus aureus; assay: Antimicrobial activity against methicillin-resistant Staphylococcus aureus after 24 hrs by broth microdilution method; assay type: functional
Method in brief: (§2)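 Broth microdilution following NCCLS M7-A4, using ATCC strains and clinical isolates from a provincial hospital.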

[8] = system: Staphylococcus epidermidis; assay: Antimicrobial activity against Staphylococcus epidermidis after 24 hrs by broth microdilution method; assay type: functional
Method in brief: (§3)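 Broth microdilution following NCCLS M7-A4; ATCC strains and clinical isolates from a provincial hospital.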

[9] = system: Escherichia coli; assay: Antimicrobial activity against Escherichia coli isolate 1 after 24 hrs by broth microdilution method; assay type: functional; settings: isolate 1, 24 h; method in brief: as §3
[10] = system: Staphylococcus aureus; assay: Antimicrobial activity against Staphylococcus aureus OXFORD after 24 hrs by broth microdilution method; assay type: functional; method in brief: as §2
[11] = system: Enterococcus faecium; assay: Antimicrobial activity against Enterococcus faecium X7501 after 24 hrs by broth microdilution method; assay type: functional; settings: X7501, 24 h; method in brief: as §3
[12] = system: Moraxella catarrhalis; assay: Antimicrobial activity against Moraxella catarrhalis 1502 after 24 hrs by broth microdilution method; assay type: functional; settings: Moraxella catarrhalis, 1502, 24 h; method in brief: as §3
[13] = system: Staphylococcus aureus; assay: Antimicrobial activity against Staphylococcus aureus isolate CARTER 37 after 24 hrs by broth microdilution method; assay type: functional; settings: isolate CARTER 37, 24 h; method in brief: as §2
[14] = system: Staphylococcus aureus; assay: Antimicrobial activity against Staphylococcus aureus isolate Ealing 23 after 24 hrs by broth microdilution method; assay type: functional; settings: isolate Ealing 23, 24 h; method in brief: as §2
[15] = system: Staphylococcus aureus; assay: Antimicrobial activity against Staphylococcus aureus isolate Ealing 32 after 24 hrs by broth microdilution method; assay type: functional; settings: isolate Ealing 32, 24 h; method in brief: as §3
[16] = system: Staphylococcus aureus; assay: Antimicrobial activity against Staphylococcus aureus isolate SWEETING after 24 hrs by broth microdilution method; assay type: functional; method in brief: as §2
[17] = system: Staphylococcus aureus; assay: Antimicrobial activity against Staphylococcus aureus isolate CL 1033 after 24 hrs by broth microdilution method; assay type: functional; settings: isolate CL 1033, 24 h; method in brief: as §3
[18] = system: Staphylococcus aureus; assay: Antimicrobial activity against Staphylococcus aureus isolate CL 938 after 24 hrs by broth microdilution method; assay type: functional; settings: isolate CL 938, 24 h; method in brief: as §3
[19] = system: Staphylococcus aureus; assay: Antimicrobial activity against Staphylococcus aureus isolate NEQAS 4026 after 24 hrs by broth microdilution method; assay type: functional; settings: isolate NEQAS 4026, 24 h; method in brief: as §3
[20] = system: Staphylococcus aureus; assay: Antimicrobial activity against Staphylococcus aureus isolate PAV 5 after 24 hrs by broth microdilution method; assay type: functional; settings: isolate PAV 5, 24 h; method in brief: as §3
[21] = system: Staphylococcus aureus; assay: Antimicrobial activity against Staphylococcus aureus isolate RN1030 after 24 hrs by broth microdilution method; assay type: functional; settings: isolate RN1030, 24 h; method in brief: as §2
[22] = system: Staphylococcus aureus; assay: Antimicrobial activity against Staphylococcus aureus isolate 929003 after 24 hrs by broth microdilution method; assay type: functional; settings: isolate 929003, 24 h; method in brief: as §3
[23] = system: Staphylococcus aureus; assay: Antimicrobial activity against Staphylococcus aureus isolate 929035 after 24 hrs by broth microdilution method; assay type: functional; settings: isolate 929035, 24 h; method in brief: as §3
[24] = system: Staphylococcus aureus; assay: Antimicrobial activity against Staphylococcus aureus isolate 934334 after 24 hrs by broth microdilution method; assay type: functional; settings: isolate 934334, 24 h; method in brief: as §3
[25] = system: Staphylococcus aureus; assay: Antimicrobial activity against Staphylococcus aureus isolate 934335 after 24 hrs by broth microdilution method; assay type: functional; settings: isolate 934335, 24 h; method in brief: as §3
[26] = Half life in Sprague-Dawley rat at 5 mg/kg, iv; assay type: ADME, organism-based; parameters: dose 5 mg/kg, route intravenous; settings: in vivo
[27] = AUC (0 to t) in Sprague-Dawley rat at 5 mg/kg, iv; assay type: ADME, organism-based; parameters: dose 5 mg/kg, route intravenous; settings: plasma
[28] = AUC (0 to infinity) in Sprague-Dawley rat at 5 mg/kg, iv; assay type: ADME, organism-based; parameters: time infinity, dose 5 mg/kg, route intravenous; settings: plasma
[29] = Clearance in Sprague-Dawley rat at 5 mg/kg, iv; assay type: ADME, organism-based; parameters: dose 5 mg/kg, route intravenous; settings: in vivo
[30] = Cmax in Sprague-Dawley rat at 25 mg/kg, po; assay type: ADME, organism-based; parameters: dose 25 mg/kg, route oral; settings: in vivo
[31] = Tmax in Sprague-Dawley rat at 25 mg/kg, po; assay type: ADME, organism-based; parameters: dose 25 mg/kg, route oral; settings: in vivo
[32] = AUC (0 to t) in Sprague-Dawley rat at 25 mg/kg, po; assay type: ADME, organism-based; parameters: dose 25 mg/kg, route oral; settings: plasma
[33] = AUC (0 to infinity) in Sprague-Dawley rat at 25 mg/kg, po; assay type: ADME, organism-based; parameters: dose 25 mg/kg, route oral, time infinity; settings: plasma
[34] = Oral bioavailability in Sprague-Dawley rat at 25 mg/kg; assay type: ADME, organism-based; settings: in vivo
[35] = molecular target: hERG (KCNH2) (Homo sapiens, UniProt Q12809); assay: Inhibition of human ERG at 10 uM
Chain of hERG (KCNH2) (Q12809 whole entry): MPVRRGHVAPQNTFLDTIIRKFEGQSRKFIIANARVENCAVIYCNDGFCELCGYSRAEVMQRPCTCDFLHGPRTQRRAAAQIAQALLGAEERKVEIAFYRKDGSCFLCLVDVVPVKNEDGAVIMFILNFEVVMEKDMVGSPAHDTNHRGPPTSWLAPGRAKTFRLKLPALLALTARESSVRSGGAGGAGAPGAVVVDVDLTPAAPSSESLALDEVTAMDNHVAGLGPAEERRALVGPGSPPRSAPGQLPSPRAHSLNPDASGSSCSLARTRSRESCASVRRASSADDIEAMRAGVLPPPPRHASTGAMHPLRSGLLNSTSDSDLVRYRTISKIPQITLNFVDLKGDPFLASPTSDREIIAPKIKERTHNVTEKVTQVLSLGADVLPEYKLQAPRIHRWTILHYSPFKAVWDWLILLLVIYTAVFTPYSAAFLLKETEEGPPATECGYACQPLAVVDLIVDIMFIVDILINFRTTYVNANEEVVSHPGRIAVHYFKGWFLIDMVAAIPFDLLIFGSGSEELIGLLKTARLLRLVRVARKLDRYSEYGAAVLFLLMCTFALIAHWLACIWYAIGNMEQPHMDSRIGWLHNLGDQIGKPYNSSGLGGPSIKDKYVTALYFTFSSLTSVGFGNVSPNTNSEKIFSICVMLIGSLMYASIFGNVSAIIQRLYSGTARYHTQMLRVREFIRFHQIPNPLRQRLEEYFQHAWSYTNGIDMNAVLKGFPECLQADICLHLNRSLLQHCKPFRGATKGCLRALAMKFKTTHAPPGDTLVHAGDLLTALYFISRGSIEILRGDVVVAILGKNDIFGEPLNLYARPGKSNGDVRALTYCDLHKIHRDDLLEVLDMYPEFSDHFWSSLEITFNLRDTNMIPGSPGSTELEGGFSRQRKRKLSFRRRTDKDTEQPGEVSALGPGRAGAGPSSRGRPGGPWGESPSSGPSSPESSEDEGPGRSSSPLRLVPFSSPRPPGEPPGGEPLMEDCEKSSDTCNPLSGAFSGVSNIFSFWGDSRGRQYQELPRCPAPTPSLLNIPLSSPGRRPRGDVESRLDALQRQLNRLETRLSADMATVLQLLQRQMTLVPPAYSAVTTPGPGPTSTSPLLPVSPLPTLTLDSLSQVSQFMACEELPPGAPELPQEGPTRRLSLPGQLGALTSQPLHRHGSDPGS

[36] = Solubility of the compound in artificial gastric juice measured every 2 hrs for 12 hrs by HPLC analysis; assay type: ADME; settings: simulated gi fluid
[37] = Stability of the compound in artificial gastric juice measured every 2 hrs for 12 hrs by HPLC analysis; assay type: ADME; settings: simulated gi fluid
[38] = Stability of the compound in artificial intestinal juice measured every 2 hrs for 12 hrs by HPLC analysis; assay type: physicochemical; settings: simulated gi fluid
[39] = system: Staphylococcus aureus; assay: Antimicrobial activity against Staphylococcus aureus MRSA08-12 in peritonitis mouse model assessed as mortality of host at 20 mg/kg, iv as single dose relative to control; assay type: functional; method in brief: as §1

CCCC[C@H](CN(O)C=O)C(=O)N1CC=C[C@H]1C(=O)Nc1ccc(F)c[n+]1[O-]
mortality at 10 mg/kg [1]: 30% | mortality at 2.5 mg/kg [2]: 80% | fraction unbound at 2 µM [3]: 0.467 | fraction unbound at 2 µM [4]: 0.467 | Activity [5]: Non-toxic | LD50 at 336 h [6]: > 250 mg/kg | MIC [7]: 0.5 µg/mL (≈ 1.27 µM) | MIC [8]: 1 µg/mL (≈ 2.54 µM) | MIC [9]: > 64 µg/mL | MIC [10]: 0.5 µg/mL (≈ 1.27 µM) | MIC [11]: 2 µg/mL (≈ 5.07 µM) | MIC [12]: ≤ 0.06 µg/mL | MIC [13]: 0.5 µg/mL (≈ 1.27 µM) | MIC [14]: 0.5 µg/mL (≈ 1.27 µM) | MIC [15]: 0.25 µg/mL (≈ 0.634 µM) | MIC [16]: 0.125 µg/mL (≈ 0.317 µM) | MIC [17]: 1 µg/mL (≈ 2.54 µM) | MIC [18]: 1 µg/mL (≈ 2.54 µM) | MIC [19]: 1 µg/mL (≈ 2.54 µM) | MIC [20]: 1 µg/mL (≈ 2.54 µM) | MIC [21]: 0.5 µg/mL (≈ 1.27 µM) | MIC [22]: 2 µg/mL (≈ 5.07 µM) | MIC [23]: 1 µg/mL (≈ 2.54 µM) | MIC [24]: 1 µg/mL (≈ 2.54 µM) | MIC [25]: 0.25 µg/mL (≈ 0.634 µM) | half-life [26]: 70.2 min | AUC(0-t) [27]: 1950 ng·h/mL | AUC(0-inf) [28]: 1960 ng·h/mL | clearance [29]: 46.8 mL/min/kg | Cmax [30]: 1390 ng/mL | Tmax [31]: 41.3 min | AUC(0-t) [32]: 3320 ng·h/mL | AUC(0-inf) [33]: 3390 ng·h/mL | bioavailability [34]: 34.6% | inhibition at 10 µM [35]: 6.71% | solubility [36]: soluble | Stability [37]: Stable | Stability [38]: Stable | mortality at 20 mg/kg [39]: 10%
